Fewer inactive variants are shown than the library holds.
B1: tRNA (parent)
chain: GUUCCGUUGGCGUAAUGGUAACGCGUCUCCCUCCUAAGGAGAAGACUGCGGGUUCGAGUCCCGUACGGAACG

Variants of: B1
Test: yeast fitness relative to wild type (ratio to wild type); higher = fitter; tRNA-Arg(CCU), competitive growth, 37 C, YPD
Procedure, shortened: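 Variants of the tRNA-Arg(CCU) gene were chemically synthesised with a 3% per-site mutation rate across 69 sites and placed at the native genomic locus in Saccharomyces cerevisiae. Six parallel replicates of the pooled strains were competed in YPD at 37°C for 24 hours, and gene amplicons from the start and end populations were read by 100-nucleotide paired-end sequencing. Darwinian fitness relative to wild type was derived from changes in genotype frequencies. Genotypes required ≥ 100 starting reads, and estimates < 0.5 were set to 0.5.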

Going from GUUACGUUGGCGUAAUGGUAACGCGUCUCCCUCCUAAGGAGAAGACUGCGGGUGCGAGUCCCGUUCGGAACG [C4A U54G A65U] to GUUACGUUGGCGUAAUGGUAACGCGUCUCCCUCCUAAGGAGAAGACUGCGGGUUCGAGUCCCGCACGCAACG [C4A U64C G68C], the yeast fitness rises from ≤ 0.5 to 0.971.

Going from GUUGCGUUGGCGUCAUGGUGACGCGUCUCCCUCCUAAGGAGAAGACUGCGGGUUCGAGUCCCGUACGGAACG [C4G A14C A20G] to GUUGCGUUGGCGUCAUGGUAACGGGUCUCCCUCCUAAGGAGAAGACUGCGGGCUCGAGUCCGGUACGGAACG [C4G A14C C24G U53C C62G], the yeast fitness falls from 0.619 to ≤ 0.5.

GUUGCGUUGGCGUCAUGGUAACGUGUCUCCCUCCUAAGGAGAAGACUGUGGGUUCGAGUCCCGUACGGAACG [C4G A14C C24U C49U] and GUUGCGUUGGCGUCAUGGUAACGCGUCUCCCUCCUAAGGAGAAGACUGUGGGUUCGAGUCCCGUACGGAACG [C4G A14C C49U] cannot be ordered by yeast fitness: ≤ 0.5 for the first, ≤ 0.5 for the second.

Compared with GUUGCGUUGGCGUCAUGGUAACGCCUCUCCCUCCUAAGGAGAAGUCUGCGGGUUCGAGUCCCGUACGGAACG [C4G A14C G25C A45U], GUUGCGUUGGCGUCAUGGUAACGCCUCUCCCUCCUAAGGAGAAGUCUGCGGGUUCGUGUCCCGUACGGAACG [C4G A14C G25C A45U A57U] is higher in yeast fitness: ≤ 0.5 for the first, 0.55 for the second.

First: GUUGCGUUGGCGUCAUGGUAACGCCUCUCCCUCCUAAGGAGAAGUCAGCGGGUUCGUGUCCCGUACGGAACG [C4G A14C G25C A45U U47A A57U]
Second: GUUGCGUUGGCGUCAUGGUAACGCGUCUCCCUCCUAAGGAGAAGACUCCGGGUUCGAGUCCCGUACGGAACG [C4G A14C G48C]
The yeast fitness of the first is lower: ≤ 0.5 for the first, 0.579 for the second.

GUUGCGUUGGCGUCAUGGUAACGCGUCUCCCUCCUAAGGAGAAGACUGCGCGUUCGAGUCCCGUACGGAACG [C4G A14C G51C] and GUUGCGUUGGCGUGAUGGUAACGCGUCUCCCUCCUAUAGAGAAGACUGCGGGUUCGAGUCCCGUACGGAACG [C4G A14G A37U G38A] cannot be ordered by yeast fitness: ≤ 0.5 for the first, ≤ 0.5 for the second.

GUUGCGUUGGCGUGAUGGUAACGGGUCUCCCUCCUAAGGAGAAGACUGCGGGUUCGAGUCCCGUACGGAACG [C4G A14G C24G] and GUUGCGUUGGCGUGAUGGUAACGCGUCUCCCUCCUAAAGAGAAGACUGCGGGUUCCAGUCCCGUACGGAGCG [C4G A14G G38A G56C A70G] cannot be ordered by yeast fitness: ≤ 0.5 for the first, ≤ 0.5 for the second.

First: GUUGCGUUGGCGUGAUGGUAACGCGUCUCCCUCCUAAGGAGAAGACUGCGGAUUCGAGUCCCGUACGGAACG [C4G A14G G52A]
Second: GUUGCGUUGGCGUUAUGGUACCGCGUCUCCCUCCUAAGGAGAAGACUGCGGGUUCGAGUCCCGUACGGAACG [C4G A14U A21C]
The yeast fitness of the first is lower: ≤ 0.5 for the first, 0.764 for the second.

GUUGCGUUGGCGUUAUGGUAACGUGUCUCCCUCCUAAGGAGAAGACUGGGGGUUCGAGUCCCGUACGGAACG [C4G A14U C24U C49G] and GUUGCGUUGGCGUUAUGGUAACGUGUCUCCCUCCUAAGGAGAAGACUGGGGGUUCGAGUCCCAUACGGAACG [C4G A14U C24U C49G G63A] cannot be ordered by yeast fitness: ≤ 0.5 for the first, ≤ 0.5 for the second.

GUUGCGUUGGCGUUAUGGUAACGCGUCUCCUUCCUAAGGAGAAAAUUGUGGGUUCGAGUCCCGUACGGAACG [C4G A14U C31U G44A C46U C49U] and GUUGCGUUGGCGUUAUGGUAACACGUCUCCCUCCUAAGGAGAAGACUGCGGGUUCCAGUCCCGUACGGAACG [C4G A14U G23A G56C] cannot be ordered by yeast fitness: ≤ 0.5 for the first, ≤ 0.5 for the second.

GUUGCGUUGGCGUUAUGGUAACGCGUCUCCCCCCUAAGGAGAAGUCUGGGGGUUCGAGUCCCGCACGGAACG [C4G A14U U32C A45U C49G U64C] and GUUGCGUUGGCGUUAUGGUAACGCGUCUCCCUCCUAAGGAGAAGACUGCGGGUUCGAGGCCCGUACGGAACG [C4G A14U U59G] cannot be ordered by yeast fitness: ≤ 0.5 for the first, ≤ 0.5 for the second.

Going from GUUGCGUUGGCGUACUGGUAACGCGUCUCCCUCCUAAGGAGAAGACUGCGGGUUCGAGUCCCGUACGGAACG [C4G A15C] to GUUGCGUUGGCGUACUGGUAACGCGUCUCCCUCCUAAGGAGAAGACUGCGGGUUCGUGUCGCGUACGGAACG [C4G A15C A57U C61G], the yeast fitness falls from 0.719 to ≤ 0.5.

Compared with GUUGCGUUGGCGUACUGGUAACGCGUCUCCCUCCUAAGGAGAAGACUGCGGGUUCGAGUCCCGUAUGGAACG [C4G A15C C66U], GUUGCGUUGGCGUACUGGUAACGCGGCUCCCUCCUAAGGACAAGACUGCGGGUUCGAGUGCCGUACGGAACG [C4G A15C U26G G41C C60G] is higher in yeast fitness: 0.539 for the first, 0.631 for the second.

GUUGCGUUGGCGUACUGGUAACGCGGCUCCCUCCUAAGGACAAGACCGCGGGUUCGAGUCCCGUACGCAACG [C4G A15C U26G G41C U47C G68C] and GUUGCGUUGGCGUAGUGGUAACGCGUCUCCCUCCUAAGGAGAGGACUGCGGGUUCGCGUCCCGUUCGGAACG [C4G A15G A43G A57C A65U] cannot be ordered by yeast fitness: ≤ 0.5 for the first, ≤ 0.5 for the second.

Going from GUUGCGUUGGCGUAGUGGUAACGCGUCUCCCUCCUAAGGAGAAGACUGCGGGUACGAGUCCCGUACGGAUCG [C4G A15G U54A A70U] to GUUGCGUUGGCGUAUUGGUAACGCGUCUCCCUCCUAAGGAGAAGACUGCGGGUUCGAGUCCCGUACGGAACG [C4G A15U], the yeast fitness rises from ≤ 0.5 to 0.824.

GUUGCGUUGGCGUAUUGGUAACGCGUCUCCCUCCUAAGGCGAAGACUGCGGGUUCGAGUCCCGUACGGAACG [C4G A15U A40C] and GUUGCGUUGGCGUAUUGGUAACGCGUCUCCCUCCUAAGGCGAAGACUGCGGGUUCGAGUAGCGUCCGGAACG [C4G A15U A40C C60A C61G A65C] cannot be ordered by yeast fitness: ≤ 0.5 for the first, ≤ 0.5 for the second.

Going from GUUGCGUUGGCGUAUUGGUAACGCGUCUCCCUACUAAGGAGAAGACUGCGGCUUCGAGUCCCGUACGGAACG [C4G A15U C33A G52C] to GUUGCGUUGGCGUAUUGGUAACGCGUCUCCCUACUAAGGAGAAGACUGCGGCUUGGAGUCCCGUACGGAACG [C4G A15U C33A G52C C55G], the yeast fitness falls from 0.707 to ≤ 0.5.

GUUGCGUUGGCGUAUUGGUAACGCGUCUCCCUACUAAGGAGAAGACUGCGGGUUCGAGUCCCGUACGCAACG [C4G A15U C33A G68C] and GUUGCGUUGGCGUAUUGGUAACGCGUCUCCCUCCUAAGGAGAAGACUGCGGGUUAGAGUCCCGUACGGAACG [C4G A15U C55A] cannot be ordered by yeast fitness: ≤ 0.5 for the first, ≤ 0.5 for the second.

Compared with GUUGCGUUGGCGUAUUGGUAACGCGUCUCCCUCCUAAGGAGAAGACUGCGGGUUCCAGUCCCGUACGGAACG [C4G A15U G56C], GUUGCGUUGGCGUAAUGGUCACGCGUCUCCCUCCUAAGGGGAAGACUGCGGCUUCGAGUCCCGUACGGAACG [C4G A20C A40G G52C] is higher in yeast fitness: ≤ 0.5 for the first, 0.6 for the second.

Reference: the RNAGym collection of RNA variant scans (doi:10.1126/science.aae0568)
